Assay results taken from ChEMBL document CHEMBL1649120, “Differential effects of inhibiting chitin and 1,3-{beta}-D-glucan synthesis in ras and calcineurin mutants of Aspergillus fumigatus” (2009).
Activity calls are given as the source filed them. No cut-off for these calls is given here. *1 amine or outer side, *2 acyl side, *3 side chain or, on linkers, in order; H or OH if unused. Where a SMILES comes first, the peptide text is derived from it. Bridges are numbered along the chain shown (N, C = ends). [ ]: non-standard residue; d: D form. The star is where a group is joined. hTyr(3S-OH,4S-OH,3'-OSO3H) = N[C@H](C(=O)O)[C@H](O)[C@@H](O)c1ccc(O)c(OS(=O)(=O)O)c1; Orn(4R-OH,5R-OH) = O=C([C@H](C[C@@H](O)[C@@H](O)N[*:3])N[*:1])[*:2]; Pro(3S-OH,4S-Me) = C[C@H]1CN[C@H](C(=O)O)[C@H]1O; X1 = CCCCCOc1ccc(-c2cc(-c3ccc(C(=O)*)cc3)no2)cc1; Gln(3R-OH) = NC(=O)C[C@@H](O)[C@H](N)C(=O)O; Hyp = O=C(O)[C@@H]1C[C@@H](O)CN1

What was measured:
Aspergillus fumigatus [1] = assay: Antifungal activity against Aspergillus fumigatus H237 assessed as abnormal hyphal growth by CLSI method; type: functional; conditions: read-out: MEC
Outline: (§1)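 MEC by CLSI broth microdilution in RPMI 1640. Conidia were incubated with or without drug for 48 h at 37°C, in triplicate.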

Aspergillus fumigatus [2] = assay: Antifungal activity against Aspergillus fumigatus H237 expressing dominant-active rasA gene assessed as abnormal hyphal growth by CLSI method; type: functional; conditions: read-out: MEC; outline: as §1
Aspergillus fumigatus [3] = assay: Antifungal activity against rasA deficient Aspergillus fumigatus H237 assessed as abnormal hyphal growth by CLSI method; type: functional; conditions: read-out: MEC; outline: as §1
Aspergillus fumigatus [4] = assay: Antifungal activity against crzA deficient Aspergillus fumigatus Af293 assessed as abnormal hyphal growth by CLSI method; type: functional; conditions: read-out: MEC; outline: as §1
Aspergillus fumigatus [5] = assay: Antifungal activity against Aspergillus fumigatus Af293 expressing crzA gene assessed as abnormal hyphal growth by CLSI method; type: functional; conditions: read-out: MEC; outline: as §1
Aspergillus fumigatus [6] = assay: Antifungal activity against cnaA deficient Aspergillus fumigatus Af293 assessed as inhibition of hyphal growth at germling stage at 1 ug/ml by CLSI method; type: functional, organism-based
Outline: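 Conidia were grown as for CLSI susceptibility testing in RPMI 1640 with or without echinocandin (1 μg/ml) for 48 h at 37°C. Hyphal morphology was then examined by bright-field microscopy.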

Aspergillus fumigatus [7] = assay: Antifungal activity against cnaA deficient Aspergillus fumigatus Af293 assessed as abnormal hyphal growth by CLSI method; type: functional; conditions: read-out: MEC; outline: as §1
Aspergillus fumigatus [8] = assay: Antifungal activity against Aspergillus fumigatus H237 expressing rasA gene assessed as abnormal hyphal growth by CLSI method; type: functional; conditions: read-out: MEC; outline: as §1
Aspergillus fumigatus [9] = assay: Antifungal activity against Aspergillus fumigatus Af293 assessed as abnormal hyphal growth by CLSI method; type: functional; conditions: read-out: MEC; outline: as §1
Aspergillus fumigatus [10] = assay: Antifungal activity against Aspergillus fumigatus Af293 expressing cnaA gene assessed as abnormal hyphal growth by CLSI method; type: functional; conditions: read-out: MEC; outline: as §1
Aspergillus fumigatus [11] = assay: Antifungal activity against cnaA deficient Aspergillus fumigatus Af293 assessed as increase in calcofluor white staining og conidia at 1 ug/ml after 16 hrss by fluorescence microscopy; type: functional, organism-based
Outline: (§2)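 10³ conidia/ml were grown on coverslips in RPMI 1640 with or without 1 μg/ml drug for 16 h at 37°C. Coverslips were stained with calcofluor white for 5 min at room temperature, rinsed and mounted. Fluorescence microscopy used a UV exposure fixed at 25 ms, set on the untreated wild type.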

Aspergillus fumigatus [12] = assay: Antifungal activity against crzA deficient Aspergillus fumigatus Af293 assessed as decrease in 1, 3-beta-D-glucan cell wall content at 1 ug/ml by aniline blue assay; type: functional, organism-based
Outline: (§3)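 10⁶ conidia/ml were grown in RPMI 1640 with or without drug for 48 h at 37°C, 250 rpm. Hyphae were washed in 0.1 M NaOH and lyophilized. 5 mg was taken into 1 M NaOH, sonicated and heated at 52°C for 30 min. Aniline blue mix (pH 9.5) was added for 30 min at 52°C. Fluorescence was read at ex 405/em 460 nm against a curdlan standard curve. Results are % change in RFU/mg versus untreated wild type, from five independent experiments.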

Aspergillus fumigatus [13] = assay: Antifungal activity against rasA deficient Aspergillus fumigatus H237 assessed as decrease in 1, 3-beta-D-glucan cell wall content at 1 ug/ml by aniline blue assay; type: functional, organism-based; outline: as §3
Aspergillus fumigatus [14] = assay: Antifungal activity against Aspergillus fumigatus H237 expressing dominant-active rasA assessed as decrease in 1, 3-beta-D-glucan cell wall content at 1 ug/ml after 48 hrs by aniline blue assay; type: functional, organism-based; outline: as §3
Aspergillus fumigatus [15] = assay: Antifungal activity against cnaA deficient Aspergillus fumigatus Af293 assessed as decrease in 1, 3-beta-D-glucan cell wall content at 1 ug/ml by aniline blue assay; type: functional, organism-based; outline: as §3
Aspergillus fumigatus [16] = assay: Antifungal activity against Aspergillus fumigatus H237 assessed as increase in chitin cell wall content at 1 ug/ml after 48 hrs; type: functional, organism-based
Outline: (§4)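 Cultures were grown at 10⁶ conidia/ml in RPMI 1640 with 1 μg/ml drug (single agent or combination) for 48 h at 37°C, 250 rpm. 5 mg of lyophilized mycelium was digested in saturated KOH at 130°C for 1 h, then ethanol-precipitated. Glucosamine was measured by nitrous acid deamination and MBTH/FeCl₃ colour, A650, against a 10 μg/ml glucosamine standard. Output is glucosamine equivalents (μg/ml), from biological triplicate.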

Aspergillus fumigatus [17] = assay: Antifungal activity against Aspergillus fumigatus H237 assessed as decrease in 1, 3-beta-D-glucan cell wall content at 1 ug/ml after 48 hrs by aniline blue assay; type: functional, organism-based; outline: as §3
Aspergillus fumigatus [18] = assay: Antifungal activity against crzA deficient Aspergillus fumigatus Af293 assessed as increase in chitin cell wall content at 1 ug/ml; type: functional, organism-based; outline: as §4
Aspergillus fumigatus [19] = assay: Antifungal activity against Aspergillus fumigatus Af293 assessed as increase in chitin cell wall content at 1 ug/ml after 48 hrs; type: functional, organism-based; outline: as §4
Aspergillus fumigatus [20] = assay: Antifungal activity against rasA deficient Aspergillus fumigatus H237 assessed as increase in chitin cell wall content at 1 ug/ml; type: functional, organism-based; outline: as §4
Aspergillus fumigatus [21] = assay: Antifungal activity against crzA deficient Aspergillus fumigatus Af293 assessed as increase in calcofluor white staining og conidia at 1 ug/ml after 16 hrss by fluorescence microscopy; type: functional, organism-based; outline: as §2
Aspergillus fumigatus [22] = assay: Antifungal activity against cnaA deficient Aspergillus fumigatus Af293 assessed as increase in chitin cell wall content at 1 ug/ml; type: functional, organism-based; outline: as §4
Aspergillus fumigatus [23] = assay: Antifungal activity against Aspergillus fumigatus H237 expressing dominant-active rasA assessed as increase in chitin cell wall content at 1 ug/ml; type: functional, organism-based; outline: as §4
Candida albicans = assay: Antifungal activity against Candida albicans SC5314 assessed as increase in chitin cell wall content at 0.125 ug/ml; type: functional
Aspergillus fumigatus [24] = assay: Antifungal activity against Aspergillus fumigatus Af293 assessed as decrease in 1, 3-beta-D-glucan cell wall content at 1 ug/ml after 48 hrs by aniline blue assay; type: functional, organism-based; outline: as §3
Aspergillus fumigatus [25] = assay: Antifungal activity against Aspergillus fumigatus Af293 assessed as increase in calcofluor white staining og conidia at 1 ug/ml after 16 hrs by fluorescence microscopy; type: functional, organism-based; outline: as §2

SMILES	minimal effective concentration (Aspergillus fumigatus [1]) [µg/mL]	minimal effective concentration (Aspergillus fumigatus [2]) [µg/mL]	minimal effective concentration (Aspergillus fumigatus [3]) [µg/mL]	minimal effective concentration (Aspergillus fumigatus [4]) [µg/mL]	minimal effective concentration (Aspergillus fumigatus [5]) [µg/mL]	Activity (Aspergillus fumigatus [6])	minimal effective concentration (Aspergillus fumigatus [7]) [µg/mL]	minimal effective concentration (Aspergillus fumigatus [8]) [µg/mL]	minimal effective concentration (Aspergillus fumigatus [9]) [µg/mL]	minimal effective concentration (Aspergillus fumigatus [10]) [µg/mL]	also measured
CCCCCOc1ccc(-c2cc(-c3ccc(C(=O)N[C@H]4C[C@@H](O)[C@@H](O)NC(=O)[C@@H]5[C@@H](O)[C@@H](C)CN5C(=O)[C@H]([C@H](O)CC(N)=O)NC(=O)[C@H]([C@H](O)[C@@H](O)c5ccc(O)c(OS(=O)(=O)O)c5)NC(=O)[C@@H]5C[C@@H](O)CN5C(=O)[C@H]([C@@H](C)O)NC4=O)cc3)no2)cc1 [MICAFUNGIN] (X1-[Orn(4R-OH,5R-OH)]T[Hyp][hTyr(3S-OH,4S-OH,3'-OSO3H)][Gln(3R-OH)][Pro(3S-OH,4S-Me)]; lactam 1-C)	0.125	0.0156	> 4	0.0312	0.0625	Active	0.0039	0.125	0.125	0.125	–
CC[C@H](C)C[C@H](C)CCCCCCCCC(=O)N[C@H]1C[C@@H](O)[C@@H](NCCN)NC(=O)[C@@H]2[C@@H](O)CCN2C(=O)[C@H]([C@H](O)CCN)NC(=O)[C@H]([C@H](O)[C@@H](O)c2ccc(O)cc2)NC(=O)[C@@H]2C[C@@H](O)CN2C(=O)[C@H]([C@@H](C)O)NC1=O [CASPOFUNGIN]	1	0.25	8	0.5	1	Active	0.25	1	1	1	Activity (Aspergillus fumigatus [11]): inactive; Activity (Aspergillus fumigatus [12]): Active; Activity (Aspergillus fumigatus [13]): Active; Activity (Aspergillus fumigatus [14]): Active; Activity (Aspergillus fumigatus [15]): Active; Activity (Aspergillus fumigatus [16]): Active; Activity (Aspergillus fumigatus [17]): Active; Activity (Aspergillus fumigatus [18]): inactive; Activity (Aspergillus fumigatus [19]): Active; Activity (Aspergillus fumigatus [20]): Active; Activity (Aspergillus fumigatus [21]): Active; Activity (Aspergillus fumigatus [22]): inactive; Activity (Aspergillus fumigatus [23]): Active; fold change (FC) (Candida albicans): 2; Activity (Aspergillus fumigatus [24]): Active; Activity (Aspergillus fumigatus [25]): inactive
